“And” between values parts separate entries of the source, which are not always exact repeats. Equal entries are not always repeated.
Test system: Fibroblast
Assay: Multiplex assay against human fibroblast
Format: toxicity, cell-based
In short: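 On a CQ1 microscope at 37°C and 5% CO2, live cells were imaged after compound addition. They had been stained at seeding with Hoechst33342, BioTracker Green Microtubule Cytoskeleton Dye, MitoTracker Red and Annexin V Alexa Fluor 680. CellPathfinder machine-learning gating assigned cells to Hoechst high-intensity objects or normal cells, normal cells to healthy, pyknosed or fragmented nuclei, and pyknosed cells to mitotic or apoptotic. Tubulin, mitochondrial-mass and membrane-permeability phenotypes are per cents of healthy-nucleus cells.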

[1] = 12 h, 1 µM, compound concentration 1 uM
[2] = 12 h, 10 µM, compound concentration 10 uM
[3] = 24 h, 1 µM, compound concentration 1 uM
[4] = 24 h, 10 µM, compound concentration 10 uM
[5] = 48 h, 1 µM, compound concentration 1 uM
[6] = 48 h, 10 µM, compound concentration 10 uM

Structure (SMILES): CCNC1(C(N)=O)CCN(c2ncnc3c2nc(-c2ccccc2Cl)n3-c2ccc(Cl)cc2)CC1 [OTENABANT]
- Population Apoptotic (%) [1]: 26% and 37%
- Population Fragmented Nuclei (%) [1]: 19% and 25%
- Population Healthy Nuclei (%) [1]: 63% and 48%
- Population Hoechst High Intensity Objects (%) [1]: 6% and 2%
- Population Membrane Permeable-Phenotype (%) [1]: 1% and 6%
- Population Mitochondria Different-Phenotype (%) [1]: 7% and 10%
- Population Mitotic Cells (%) [1]: 73% and 62%
- Population Normal (%) [1]: 93% and 97%
- Population Pyknosed Nuclei (%) [1]: 17% and 26%
- Population Tubulin-Different-Phenotype (%) [1]: 44% and 50%
- Total Cell Count [1]: 161 and 156
- Population Apoptotic (%) [2]: 57% and 40%
- Population Fragmented Nuclei (%) [2]: 22% and 30%
- Population Healthy Nuclei (%) [2]: 64% and 48%
- Population Hoechst High Intensity Objects (%) [2]: 4% and 3%
- Population Membrane Permeable-Phenotype (%) [2]: 0% and 12%
- Population Mitochondria Different-Phenotype (%) [2]: 16% and 18%
- Population Mitotic Cells (%) [2]: 42% and 59%
- Population Normal (%) [2]: 95% and 96%
- Population Pyknosed Nuclei (%) [2]: 12% and 21%
- Population Tubulin-Different-Phenotype (%) [2]: 90% and 87%
- Total Cell Count [2]: 170 and 216
- Population Apoptotic (%) [3]: 26% and 34%
- Population Fragmented Nuclei (%) [3]: 17% and 27%
- Population Healthy Nuclei (%) [3]: 66% and 43%
- Population Hoechst High Intensity Objects (%) [3]: 4% and 5%
- Population Membrane Permeable-Phenotype (%) [3]: 0% and 9%
- Population Mitochondria Different-Phenotype (%) [3]: 8% and 14%
- Population Mitotic Cells (%) [3]: 73% and 65%
- Population Normal (%) [3]: 95% and 94%
- Population Pyknosed Nuclei (%) [3]: 15% and 29%
- Population Tubulin-Different-Phenotype (%) [3]: 44% and 57%
- Total Cell Count [3]: 154 and 155
- Population Apoptotic (%) [4]: 54%
- Population Fragmented Nuclei (%) [4]: 22% and 37%
- Population Healthy Nuclei (%) [4]: 64% and 48%
- Population Hoechst High Intensity Objects (%) [4]: 2% and 5%
- Population Membrane Permeable-Phenotype (%) [4]: 0% and 7%
- Population Mitochondria Different-Phenotype (%) [4]: 37% and 30%
- Population Mitotic Cells (%) [4]: 45%
- Population Normal (%) [4]: 97% and 94%
- Population Pyknosed Nuclei (%) [4]: 12% and 13%
- Population Tubulin-Different-Phenotype (%) [4]: 96% and 88%
- Total Cell Count [4]: 174 and 235
- Population Apoptotic (%) [5]: 68% and 59%
- Population Fragmented Nuclei (%) [5]: 18% and 33%
- Population Healthy Nuclei (%) [5]: 69% and 42%
- Population Hoechst High Intensity Objects (%) [5]: 8% and 5%
- Population Membrane Permeable-Phenotype (%) [5]: 0% and 13%
- Population Mitotic Cells (%) [5]: 31% and 40%
- Population Normal (%) [5]: 91% and 94%
- Population Pyknosed Nuclei (%) [5]: 12% and 23%
- Population Tubulin-Different-Phenotype (%) [5]: 41% and 72%
- Total Cell Count [5]: 167 and 143
- Population Apoptotic (%) [6]: 78% and 61%
- Population Fragmented Nuclei (%) [6]: 30% and 46%
- Population Healthy Nuclei (%) [6]: 61% and 47%
- Population Hoechst High Intensity Objects (%) [6]: 8% and 2%
- Population Membrane Permeable-Phenotype (%) [6]: 0% and 7%
- Population Mitochondria Different-Phenotype (%) [6]: 49% and 26%
- Population Mitotic Cells (%) [6]: 21% and 38%
- Population Normal (%) [6]: 91% and 97%
- Population Pyknosed Nuclei (%) [6]: 8% and 6%
- Population Tubulin-Different-Phenotype (%) [6]: 92% and 89%
- Total Cell Count [6]: 187 and 299

Structure (SMILES): CN1CCN2c3ccccc3Cc3ccccc3C2C1.Cl (centres undefined) [MIANSERIN HYDROCHLORIDE]
- Population Apoptotic (%) [1]: 55% and 38%
- Population Fragmented Nuclei (%) [1]: 28% and 27%
- Population Healthy Nuclei (%) [1]: 56% and 50%
- Population Hoechst High Intensity Objects (%) [1]: 2% and 4%
- Population Mitochondria Different-Phenotype (%) [1]: 0% and 5%
- Population Mitotic Cells (%) [1]: 45% and 61%
- Population Normal (%) [1]: 97% and 95%
- Population Pyknosed Nuclei (%) [1]: 14% and 22%
- Population Tubulin-Different-Phenotype (%) [1]: 31% and 56%
- Total Cell Count [1]: 138 and 119
- Population Apoptotic (%) [2]: 55% and 33%
- Population Fragmented Nuclei (%) [2]: 15% and 24%
- Population Healthy Nuclei (%) [2]: 68% and 48%
- Population Hoechst High Intensity Objects (%) [2]: 5% and 6%
- Population Membrane Permeable-Phenotype (%) [2]: 1% and 3%
- Population Mitochondria Different-Phenotype (%) [2]: 3% and 7%
- Population Mitotic Cells (%) [2]: 44% and 66%
- Population Normal (%) [2]: 94% and 93%
- Population Pyknosed Nuclei (%) [2]: 15% and 27%
- Population Tubulin-Different-Phenotype (%) [2]: 14% and 40%
- Total Cell Count [2]: 126 and 116
- Population Apoptotic (%) [3]: 52% and 36%
- Population Fragmented Nuclei (%) [3]: 32% and 30%
- Population Healthy Nuclei (%) [3]: 55% and 50%
- Population Hoechst High Intensity Objects (%) [3]: 2% and 3%
- Population Membrane Permeable-Phenotype (%) [3]: 0% and 6%
- Population Mitochondria Different-Phenotype (%) [3]: 2% and 1%
- Population Mitotic Cells (%) [3]: 47% and 63%
- Population Normal (%) [3]: 97% and 96%
- Population Pyknosed Nuclei (%) [3]: 12% and 19%
- Population Tubulin-Different-Phenotype (%) [3]: 29% and 53%
- Total Cell Count [3]: 143 and 119
- Population Apoptotic (%) [4]: 61% and 48%
- Population Fragmented Nuclei (%) [4]: 14% and 31%
- Population Healthy Nuclei (%) [4]: 73% and 47%
- Population Hoechst High Intensity Objects (%) [4]: 5% and 4%
- Population Membrane Permeable-Phenotype (%) [4]: 0% and 10%
- Population Mitochondria Different-Phenotype (%) [4]: 1% and 5%
- Population Mitotic Cells (%) [4]: 38% and 52%
- Population Normal (%) [4]: 95%
- Population Pyknosed Nuclei (%) [4]: 11% and 20%
- Total Cell Count [4]: 120 and 127
- Population Apoptotic (%) [5]: 78% and 46%
- Population Fragmented Nuclei (%) [5]: 35% and 36%
- Population Healthy Nuclei (%) [5]: 55% and 51%
- Population Hoechst High Intensity Objects (%) [5]: 2% and 3%
- Population Membrane Permeable-Phenotype (%) [5]: 0% and 3%
- Population Mitochondria Different-Phenotype (%) [5]: 2% and 10%
- Population Mitotic Cells (%) [5]: 21% and 53%
- Population Normal (%) [5]: 97% and 96%
- Population Pyknosed Nuclei (%) [5]: 9% and 11%
- Population Tubulin-Different-Phenotype (%) [5]: 35% and 50%
- Total Cell Count [5]: 151 and 116
- Population Apoptotic (%) [6]: 57% and 38%
- Population Fragmented Nuclei (%) [6]: 15% and 29%
- Population Healthy Nuclei (%) [6]: 71% and 55%
- Population Hoechst High Intensity Objects (%) [6]: 5% and 3%
- Population Membrane Permeable-Phenotype (%) [6]: 0% and 10%
- Population Mitochondria Different-Phenotype (%) [6]: 2% and 1%
- Population Mitotic Cells (%) [6]: 42% and 61%
- Population Normal (%) [6]: 94% and 96%
- Population Pyknosed Nuclei (%) [6]: 12% and 14%
- Population Tubulin-Different-Phenotype (%) [6]: 16% and 37%
- Total Cell Count [6]: 115 and 125

— ChEMBL document CHEMBL5724801, “EUbOPEN Chemogenomics Library - Multiplex” (2024)
